From EPA's CvTdb concentration-time database

Experiments:
Rat [1] = test: concentration in brain after dosing; conditions: 24 h; dosed: Perfluorooctane Sulfonate; 2 mg/kg; oral; Female; Harlan Sprague Dawley
Rat [2] = test: concentration in brain after dosing; conditions: 864 h; dosed: Perfluorooctane Sulfonate; 20 mg/kg; oral; Female; F344
Rat [3] = test: concentration in liver after dosing; conditions: 1848 h; dosed: Perfluorooctane Sulfonate; 2 mg/kg; oral; Female; Harlan Sprague Dawley
Rat [4] = test: concentration in liver after dosing; conditions: 3360 h; dosed: Perfluorooctane Sulfonate; 2 mg/kg; oral; Female; Harlan Sprague Dawley
Rat [5] = test: concentration in kidney after dosing; conditions: 24 h; dosed: Perfluorooctane Sulfonate; 20 mg/kg; oral; Female; F344
Rat [6] = test: concentration in plasma after dosing; conditions: 3360 h; dosed: Perfluorooctane Sulfonate; 2 mg/kg; oral; Female; Harlan Sprague Dawley
Rat [7] = test: concentration in brain after dosing; conditions: 0.5 h; dosed: Perfluorohexanoic Acid; 80 mg/kg; oral; Male; Harlan Sprague Dawley
Rat [8] = test: concentration in kidney after dosing; conditions: 3 h; dosed: Perfluorohexanoic Acid; 80 mg/kg; oral; Male; Harlan Sprague Dawley
Rat [9] = test: concentration in plasma after dosing; conditions: 1.5 h; dosed: Perfluorohexanoic Acid; 40 mg/kg; iv; Male; F344
Rat [10] = test: concentration in plasma after dosing; conditions: dosed: Perfluorohexanoic Acid, 40 mg/kg, oral, Male, Harlan Sprague Dawley
Rat [11] = test: concentration in plasma after dosing; conditions: dosed: Perfluorohexanoic Acid, 40 mg/kg, oral, Male, Harlan Sprague Dawley; remark: listed apart in the source
Rat [12] = test: concentration in plasma after dosing; conditions: dosed: Perfluorohexanoic Acid, 40 mg/kg, iv, Male, F344
human = test: concentration in blood after dosing; negative times count back from the end of exposure; conditions: dosed: trichloroethylene, 100 ppm, inhalation, person
How it was run: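 Sampling and analytical methods are those of each source and frequently went unreported. The concentration-versus-time and amount-versus-time points were compiled from published in vivo toxicokinetic studies and two structured collections. Most were digitised from plot screenshots with WebPlotDigitizer, with others copied from tables, in the reported units.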

Rat [13] = test: concentration in plasma after dosing; conditions: 4 h; dosed: Gemfibrozil; 50 mg/kg; oral; Male; Sprague-Dawley
Rat [14] = test: concentration in plasma after dosing; conditions: 0.25 h; dosed: Gemfibrozil; 4.29 mg/kg; oral; Male; Sprague-Dawley
Rat [15] = test: concentration in plasma after dosing; conditions: 6 h; dosed: Gemfibrozil; 50 mg/kg; oral; Male; Sprague-Dawley
Rat [16] = test: concentration in plasma after dosing; conditions: 18 h; dosed: Gemfibrozil; 100 mg/kg; oral; Male; Sprague-Dawley
Rat [17] = test: concentration in brain after dosing; conditions: 0.2 h; dosed: 2-Methyltetrahydrofuran; 40 mg/kg; iv; Male; Harlan Sprague Dawley
Rat [18] = test: concentration in brain after dosing; conditions: 7 min; dosed: 2-Methyltetrahydrofuran; 40 mg/kg; iv; Male; Harlan Sprague Dawley
Rat [19] = test: concentration in plasma after dosing; conditions: 0.2 h; dosed: 2-Methyltetrahydrofuran; 40 mg/kg; iv; Male; Harlan Sprague Dawley
Rat [20] = test: concentration in plasma after dosing; conditions: 0.75 h; dosed: 2-Methyltetrahydrofuran; 40 mg/kg; iv; Male; Harlan Sprague Dawley
Rat [21] = test: concentration in plasma after dosing; conditions: 7 min; dosed: 2-Methyltetrahydrofuran; 40 mg/kg; iv; Male; Harlan Sprague Dawley
Rat [22] = test: concentration in brain after dosing; conditions: 1 h; dosed: Fluorotelomer alcohol 8+2; 80 mg/kg; oral; Female; Harlan Sprague Dawley
Rat [23] = test: concentration in brain after dosing; conditions: 1 h; dosed: Fluorotelomer alcohol 8+2; 80 mg/kg; oral; Female; Harlan Sprague Dawley; remark: listed apart in the source
Rat [24] = test: concentration in brain after dosing; conditions: 0.5 h; dosed: Fluorotelomer alcohol 8+2; 24 mg/kg; oral; Male; Harlan Sprague Dawley
Rat [25] = test: concentration in brain after dosing; conditions: 3 h; dosed: Fluorotelomer alcohol 8+2; 24 mg/kg; oral; Male; Harlan Sprague Dawley
Rat [26] = test: concentration in plasma after dosing; conditions: dosed: 678-39-7, 12 mg/kg, iv, Male, F344
Rat [27] = test: concentration in kidney after dosing; conditions: 6 h; dosed: Fluorotelomer alcohol 8+2; 80 mg/kg; oral; Female; Harlan Sprague Dawley
Rat [28] = test: concentration in plasma after dosing; conditions: 192 h; dosed: 678-39-7; 40 mg/kg; iv; Male; F344
Rat [29] = test: concentration in kidney after dosing; conditions: 1 h; dosed: Fluorotelomer alcohol 8+2; 24 mg/kg; oral; Male; Harlan Sprague Dawley
Rat [30] = test: concentration in plasma after dosing; conditions: dosed: Fluorotelomer alcohol 8+2, 12 mg/kg, oral, Male, Harlan Sprague Dawley
Rat [31] = test: concentration in plasma after dosing; conditions: 192 h; dosed: Fluorotelomer alcohol 8+2; 24 mg/kg; oral; Male; Harlan Sprague Dawley

O=S(=O)([O-])C(F)(F)C(F)(F)C(F)(F)C(F)(F)C(F)(F)C(F)(F)C(F)(F)C(F)(F)F [Perfluorooctane Sulfonate]
Conditions | concentration in brain [ng/g] | concentration in kidney [ng/g] | concentration in liver [ng/g] | concentration in plasma [ng/mL]
Rat [1] | 757 | – | – | –
Rat [2] | 2700 | – | – | –
Rat [3] | – | – | 5680 | –
Rat [4] | – | – | 4340 | –
Rat [5] | – | 127000 | – | –
Rat [6] | – | – | – | 144

O=C(O)C(F)(F)C(F)(F)C(F)(F)C(F)(F)C(F)(F)F [Perfluorohexanoic Acid]
Conditions | concentration in brain [ng/g] | concentration in kidney [ng/g] | concentration in plasma [ng/mL]
Rat [7] | 2500 | – | –
Rat [8] | – | 65000 | –
Rat [9] | – | – | 320

concentration in plasma [ng/mL]
Conditions | 1 h | 3 h | 5 min | 24 h
Rat [10] | – | 56400 | 32900 | –
Rat [11] | 51400 | – | – | 2400
Rat [12] | – | 34.9 | 18500 | –

ClC=C(Cl)Cl [trichloroethylene]
human
Conditions | concentration in blood [ng/mL]
0 h, duration: 6 hr | 1310
0.2145 h, duration: 4 hr | 2070
0.2337 h, duration: 4 hr | 1290
0.4864 h, duration: 4 hr | 1450
0.9849 h, duration: 4 hr | 714
0.9924 h, duration: 4 hr | 513
1.967 h, duration: 4 hr | 333
1.979 h, duration: 4 hr | 268
3.961 h, duration: 4 hr | 170
18 h, duration: 6 hr | 1100
22 s, duration: 4 hr | 1870
24 h, duration: 6 hr | 562
29.5 min, duration: 4 hr | 851
42 h, duration: 6 hr | 1490
48 h, duration: 6 hr | 1230
66 h, duration: 6 hr | 2060
72 h, duration: 6 hr | 1320
90 h, duration: 6 hr | 1660
96 h, duration: 6 hr | 1370
160 h, duration: 6 hr | 921

concentration in blood [ng/mL], human, during exposure
Conditions | -6 h | -3.502 h | -3.499 h | -3.014 h | -3.003 h | -2.006 h | -1.997 h | -1.011 h | -1.009 h
duration: 4 hr | – | 1670 | 881 | 1250 | 2120 | 2530 | 1520 | 1690 | 2830
duration: 6 hr | 11.9 | – | – | – | – | – | – | – | –

Cc1ccc(C)c(OCCCC(C)(C)C(=O)O)c1 [Gemfibrozil]
Conditions | concentration in plasma [ng/mL]
Rat [13] | 5620
Rat [14] | 509
Rat [15] | 2930
Rat [16] | 3300

CC1CCCO1 (stereo not given) [2-Methyltetrahydrofuran]
Conditions | concentration in brain [ng/mL] | concentration in plasma [ng/mL]
Rat [17] | 30800 | –
Rat [18] | 23700 | –
Rat [19] | – | 32200
Rat [20] | – | 26900
Rat [21] | – | 41500

O=C(O)CCC(F)(F)C(F)(F)C(F)(F)C(F)(F)C(F)(F)C(F)(F)C(F)(F)F [Fluorotelomer acid 7+3]
Conditions | concentration in brain [ng/g] | concentration in kidney [ng/g] | concentration in plasma [ng/mL]
Rat [22] | 252 | – | –
Rat [23] | 277 | – | –
Rat [24] | 81.2 | – | –
Rat [25] | 440 | – | –
Rat [27] | – | 3640 | –
Rat [28] | – | – | 48.1
Rat [29] | – | 310 | –
Rat [31] | – | – | 40.8

concentration in plasma [ng/mL]
Conditions | 0.5 h | 0.75 h | 9 h | 12 h
Rat [26] | – | 334 | – | 90
Rat [30] | 116 | – | 264 | –
